Calls of active or inactive are those of the source. No cut-off for these calls is given here.
Experiments:
HL-60 = assay: Antiproliferative activity against human HL60 cells after 2 days; format: functional, cell-based; details: HL-60, 48 h
P388 = assay: Cytotoxicity against mouse P388 cells; format: functional, cell-based
[1] = Cytotoxicity against BSC1 cells assessed as radius zone size at 120 ug/disk; format: cell-based; details: chlorocebus aethiops, bsc-1
Outline: (§1)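 Disk diffusion assay with 120 µg loaded per disk. The read-out was the excess radius of the zone around the disk, in mm.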

Escherichia coli = assay: Antimicrobial activity against Escherichia coli at 120 ug/disk; format: functional, organism-based
Bacillus subtilis = assay: Antimicrobial activity against Bacillus subtilis at 120 ug/disk; format: functional; outline: as §1
[2] = system: Trichophyton mentagrophytes; assay: Antimicrobial activity against Trichophyton mentagrophytes at 120 ug/disk; format: functional; outline: as §1
Candida albicans = assay: Antimicrobial activity against Candida albicans at 120 ug/disk; format: functional, organism-based
[3] = system: Mycobacterium tuberculosis; assay: Antimicrobial activity against Mycobacterium tuberculosis at 6.25 ug/mL; format: functional

Row | Structure (SMILES) | IC50 (HL-60) [µM] | IC50 (P388) [µM] | Activity [1] [mm] | Activity (Escherichia coli) | Activity (Bacillus subtilis) | Activity [2] | Activity (Candida albicans) | inhibition at 6.25 µg/mL [3] [%] | zone of inhibition at 120 µg/disc (Bacillus subtilis; read-out: IZ) [mm] | zone of inhibition at 120 µg/disc ([2]; read-out: IZ) [mm]
1 | CCCCC[C@@H](C/C=C/CCC(=O)NC/C(=C/Cl)[C@H]1C(=O)C(C)(C)C(=O)[C@@H](C)[C@@]1(C)O)OC [MALYNGAMIDE S] | 6 | 29 | > 4.5 | inactive | inactive | inactive | inactive | 0 | – | –
2 | CCCCC[C@@H](C/C=C/CCC(=O)O)OC | – | > 100 | > 4.5 | – | – | – | – | – | 2 | 3
